Test results reported in ChEMBL document CHEMBL5512639, “Insights from structure-activity relationships and the binding mode of peptidic α-ketoamide inhibitors of the malaria drug target subtilisin-like SUB1” (Eur J Med Chem, 2024).
Active and inactive are the calls of the source. No cut-off for these calls is given here. Numbered stars: 1 amine (or outer) side, 2 acyl side, 3 side chain; on linkers, the order of the positions; unused ones are H or OH. Square brackets hold non-standard residues; d marks the D form. Peptide text beside a SMILES is read from it. * marks the point of attachment. Abu(4,4,4-F3) = N[C@@H](CC(F)(F)F)C(=O)O; Gly(cPent) = N[C@H](C(=O)O)C1CCCC1; X1 = C[C@H](N[*:1])C(=O)C(=O)[*:2]; tBuAla = CC(C)(C)C[C@H](N)C(=O)O; NMeL = CN[C@@H](CC(C)C)C(=O)O; hSer = N[C@@H](CCO)C(=O)O; Abu = CC[C@H](N)C(=O)O; Dap = NC[C@H](N)C(=O)O; Aib = CC(C)(N)C(=O)O; Sar = CNCC(=O)O; OAll = C=CCO*

Key:
[1] = Inhibition of full length recombinant Plasmodium vivax SUB1 expressed in Drosophila S2 cells using Dabsyl-KLVGADDV-SLA-EDANS as substrate measured every 2 mins for 1 hr by FRET assay
Plasmodium falciparum = assay: Antiparasitic activity against Plasmodium falciparum infected in human Erythrocyte assessed as inhibition of merozoite egress from human Erythrocyte at 100 uM measured for 8 hrs by flow cytometry analysis relative to control; format: functional
How it was run: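 P. falciparum cultured in human RBCs, RPMI 1640 with 25 mM HEPES, 2.5% Albumax II, 100 μM hypoxanthine, 37 °C, 5% O2/5% CO2. Sorbitol-synchronized, plasmion-enriched late schizonts at 2% hematocrit, 1% parasitemia exposed to compound for 8 h. Fixed in glutaraldehyde, permeabilized, RNase-treated, stained with YOYO-1. Ring parasitemia by flow cytometry (100,000 events) vs DMSO. Triplicate; IC50 from 16 concentrations, 180 to 0.8 μM.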

IC50 [1] [µM]	SMILES	inhibition (Plasmodium falciparum)	inhibition at 100 µM (Plasmodium falciparum) [%]
2.39	C=CCOC(=O)CC[C@H](NC(=O)[C@H](CC(=O)O)NC(=O)C(=O)[C@H](CNC(C)=O)NC(=O)[C@H](C)NC(=O)[C@@H](NC(=O)[C@@H](NC(C)=O)C1CCCC1)[C@@H](C)O)C(N)=O	inactive	
13.2	C=CCOC(=O)CC[C@H](NC(=O)[C@H](CC(=O)O)NC(=O)C(=O)[C@H](C)NC(=O)[C@H](C)NC(=O)[C@H](CC(C)C)N(C)C(=O)[C@@H](NC(C)=O)C1CCCC1)C(N)=O (Ac-[Gly(cPent)][NMeL]A[X1]DE(OAll)-NH2)		
> 100	C=CCOC(=O)CC[C@H](NC(=O)[C@H](CC(=O)O)NC(=O)C(=O)[C@H](C)NC(=O)C(C)(C)NC(=O)[C@@H](NC(=O)[C@@H](NC(C)=O)C1CCCC1)[C@@H](C)O)C(N)=O (Ac-[Gly(cPent)]T[Aib][X1]DE(OAll)-NH2)	inactive	
0.39	C=CCOC(=O)CC[C@H](NC(=O)[C@H](CC(=O)O)NC(=O)C(=O)[C@H](C)NC(=O)[C@H](C)NC(=O)[C@@H](NC(=O)[C@H](CC(C)(C)C)NC(C)=O)[C@@H](C)O)C(N)=O (Ac-[tBuAla]TA[X1]DE(OAll)-NH2)	inactive	
4.7	C=CCOC(=O)CC[C@H](NC(=O)[C@H](CC(=O)O)NC(=O)C(=O)[C@H](C)NC(=O)CN(C)C(=O)[C@@H](NC(=O)[C@@H](NC(C)=O)C1CCCC1)[C@@H](C)O)C(N)=O (Ac-[Gly(cPent)]T[Sar][X1]DE(OAll)-NH2)		

The next lines start with the molecule.

SMILES	IC50 [1] [µM]	inhibition (Plasmodium falciparum)	inhibition at 100 µM (Plasmodium falciparum) [%]
C=CCOC(=O)CC[C@H](NC(=O)[C@H](CC(=O)O)NC(=O)C(=O)[C@H](C)NC(=O)[C@H](CC(F)(F)F)NC(=O)[C@@H](NC(=O)[C@@H](NC(C)=O)[C@@H](C)CC)[C@@H](C)O)C(N)=O (Ac-IT[Abu(4,4,4-F3)][X1]DE(OAll)-NH2)	3.6		
C=CCOC(=O)CC[C@H](NC(=O)[C@H](CCO)NC(=O)C(=O)[C@H](C)NC(=O)[C@H](C)NC(=O)[C@@H](NC(=O)[C@@H](NC(C)=O)[C@@H](C)CC)[C@@H](C)O)C(N)=O (Ac-ITA[X1][hSer]E(OAll)-NH2)	38.8		
CC[C@H](C)[C@H](NC(C)=O)C(=O)N[C@H](C(=O)N[C@@H](C)C(=O)N[C@@H](C)C(=O)C(=O)N[C@@H](CC(=O)O)C(N)=O)[C@@H](C)O (Ac-ITA[X1]D-NH2)	0.17		3
C=CCOC(=O)CC[C@H](NC(=O)[C@H](CC(=O)O)NC(=O)C(=O)[C@H](C)NC(=O)[C@H](CN)NC(=O)[C@@H](NC(=O)[C@@H](NC(C)=O)[C@@H](C)CC)[C@@H](C)O)C(N)=O (Ac-IT[Dap][X1]DE(OAll)-NH2)	13.2		
C=CCOC(=O)CC[C@H](NC(=O)[C@H](CC(=O)O)NC(=O)C(=O)[C@H](CNC(C)=O)NC(=O)[C@H](C)NC(=O)[C@@H](NC(=O)[C@@H](NC(C)=O)[C@@H](C)CC)[C@@H](C)O)C(N)=O	23.1		
C=CCOC(=O)CC[C@H](NC(=O)[C@H](CO)NC(=O)C(=O)[C@H](C)NC(=O)[C@H](C)NC(=O)[C@@H](NC(=O)[C@@H](NC(C)=O)[C@@H](C)CC)[C@@H](C)O)C(N)=O (Ac-ITA[X1]SE(OAll)-NH2)	41.8		
C=CCOC(=O)CC[C@H](NC(=O)[C@H](CCC(=O)O)NC(=O)C(=O)[C@H](C)NC(=O)[C@H](C)NC(=O)[C@@H](NC(=O)[C@@H](NC(C)=O)[C@@H](C)CC)[C@@H](C)O)C(N)=O (Ac-ITA[X1]EE(OAll)-NH2)	2.9		
C=CCOC(=O)CC[C@H](NC(=O)[C@H](CC(=O)O)NC(=O)C(=O)[C@H](C)NC(=O)CNC(=O)[C@@H](NC(=O)[C@@H](NC(C)=O)[C@@H](C)CC)[C@@H](C)O)C(N)=O (Ac-ITG[X1]DE(OAll)-NH2)	1.28		
C=CCOC(=O)CC[C@H](NC(=O)[C@H](CC(=O)O)NC(=O)C(=O)[C@H](C)NC(=O)[C@H](CC)NC(=O)[C@@H](NC(=O)[C@@H](NC(C)=O)[C@@H](C)CC)[C@@H](C)O)C(N)=O (Ac-IT[Abu][X1]DE(OAll)-NH2)	0.35		
C=CCOC(=O)CC[C@H](NC(=O)[C@H](CC(=O)O)NC(=O)C(=O)[C@H](C)NC(=O)[C@@H](C)NC(=O)[C@@H](NC(=O)[C@@H](NC(C)=O)C1CCCC1)[C@@H](C)O)C(N)=O		inactive	
